According to ChEMBL document CHEMBL1137362, “Synthesis and radioligand binding studies of methoxylated 1,2,3,4-tetrahydroisoquinolinium derivatives as ligands of the apamin-sensitive Ca2+-activated K+ channels” (J Med Chem, 2006):

Experiments:
[1] = molecular target: Small conductance calcium-activated potassium channel (Rattus norvegicus) (UniProt P70604+P70606+P70605); test: Displacement of [125I]apamin from Wistar rat cortical apamin-sensitive site at 10 uM; type: protein assay
Outline: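 Single-concentration screen at 10 µM: rat cortical synaptosomes (0.2 mg protein/mL) with 10 pM 125I-apamin, 1 h at 0 °C, Tris-HCl pH 7.5 buffer with 5.4 mM KCl and 0.1% BSA. Percent of specific radioligand binding displaced is reported; nonspecific binding defined with 0.1 µM apamin; filtration and scintillation counting; n = 3.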

[2] = molecular target: Small conductance calcium-activated potassium channel (Rattus norvegicus, UniProt P70604+P70606+P70605); test: Displacement of [125I]apamin from Wistar rat cortical apamin-sensitive site; type: protein assay
Rattus norvegicus [3] = species on record: Rattus norvegicus; test: Blockade of apamin-sensitive AHP in Wistar rat dopaminergic neurons by electrophysiology assay at 100 uM; type: functional, organism-based; settings: neuron
Outline: (§1)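 Intracellular bridge-balance recording of the apamin-sensitive AHP in dopaminergic neurons; drugs dissolved in water. IC50 obtained by fitting E = Emax/[1 + (IC50/x)h]; percent AHP block reported at 100 µM; means ± SEM, n = 3.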

Rattus norvegicus [4] = species on record: Rattus norvegicus; test: Blockade of apamin-sensitive AHP in Wistar rat dopaminergic neurons by electrophysiology assay; type: functional, organism-based; settings: Neuron; outline: as §1

Activity [1]	SMILES	other results
0%	COc1cc2c(c(OC)c1OC)C(Cc1ccc3ccccc3c1)N(C)CC2 (stereo unspecified)	
32%	COc1ccc(CCC2c3cc(OC)c(OC)cc3CC[N+]2(C)C)cc1OC.[I-] (stereo unspecified)	Ki [2]: 5.4 µM
11%	COc1ccc(CCC2c3cc(OC)c(OC)cc3CCN2C)cc1OC (stereo unspecified)	
53%	COc1cc2c(c(OC)c1OC)C(Cc1ccc3ccccc3c1)[N+](C)(C)CC2.[I-] (stereo unspecified)	Ki [2]: 2.2 µM
0%	COc1cc2c(cc1OC)C(CC(C)C)[N+](C)(C)CC2 (stereo unspecified)	
0%	COc1cc2c(c(OC)c1)C(Cc1ccc3ccccc3c1)N(C)CC2 (stereo unspecified)	
20%	COc1cc2c(c(OC)c1)C(Cc1ccc(OC)c(OC)c1)[N+](C)(C)CC2 (stereo unspecified)	
18%	COc1ccc2c(c1OC)C(Cc1ccc3ccccc3c1)[N+](C)(C)CC2 (stereo unspecified)	
6%	CCCC1c2cc(OC)c(OC)cc2CC[N+]1(C)C (stereo unspecified)	
6%	COc1cc2c(cc1OC)C(Cc1ccc3ccccc3c1)N(C)CC2 (stereo unspecified)	
24%	COc1ccc(CC2c3c(ccc(OC)c3OC)CC[N+]2(C)C)cc1OC (stereo unspecified)	
	COc1ccc2c(c1OC)C(=O)O[C@@H]2[C@H]1c2c(cc3c(c2OC)OCO3)CC[N+]1(C)C.[I-]	Ki [2]: 3.6 µM
27%	COc1ccc(CC2c3c(cc(OC)c(OC)c3OC)CCN2C)cc1OC (stereo unspecified)	Inhibition (Rattus norvegicus [3]): 51.9%
3%	COc1ccc(CC2c3c(ccc(OC)c3OC)CCN2C)cc1OC (stereo unspecified)	
	COc1ccc(C[C@H]2c3cc(OC)c(OC)cc3CC[N+]2(C)C)cc1OC.[I-] [LAUDANOSINE METHIODIDE]	Ki [2]: 1.3 µM; IC50 (Rattus norvegicus [4]): 15 µM
0%	COc1cc2c(c(OC)c1)C(Cc1ccc(OC)c(OC)c1)N(C)CC2 (stereo unspecified)	
0%	COc1ccc2c(c1OC)C(Cc1ccc3ccccc3c1)N(C)CC2 (stereo unspecified)	
72%	COc1ccc(CC2c3c(cc(OC)c(OC)c3OC)CC[N+]2(C)C)cc1OC.[I-] (stereo unspecified)	Ki [2]: 0.73 µM; IC50 (Rattus norvegicus [4]): 9 µM
0%	CN1CCc2ccccc2C1Cc1ccc2ccccc2c1 (stereo unspecified)	
2%	COc1cc2c(c(OC)c1)C(Cc1ccc3ccccc3c1)[N+](C)(C)CC2 (stereo unspecified)	
1%	C[N+]1(C)CCc2ccccc2C1Cc1ccc2ccccc2c1 (stereo unspecified)	
70%	COc1cc2c(cc1OC)C(Cc1ccc3ccccc3c1)[N+](C)(C)CC2.[I-] (stereo unspecified)	Ki [2]: 0.91 µM

SMILES	Activity [1]	other results
CCCC1c2cc(OC)c(OC)cc2CCN1C (stereo unspecified)	0%	
COc1cc2c(cc1OC)C(CC(C)C)N(C)CC2 (stereo unspecified)	0%	
